ChEMBL document CHEMBL4765234 (J Med Chem, 2016)
Calls of active or inactive are those of the source. The calls are words filed in the database; no cut-off is given here.

What was measured:
[1] = target: T1, Free fatty acid receptor 1 (Homo sapiens, UniProt O14842); test: Displacement of [3H]-TAK-875 from human recombinant full-length GPR40 expressed in human HEK293 cell membrane incubated for 2 hrs by solid scintillation counting method; assay type: cell membranes
[2] = target: T1, Free fatty acid receptor 1; test: Agonist activity at human recombinant full-length Prolink-tagged GPR40 fused with EA-tagged beta-arrestin expressed in human HEK293 cells assessed as induction of beta-arrestin recruitment measured after 90 mins by beta-galactosidase based PathHunter assay; assay type: cell-based
Procedure, shortened: (§1)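 PathHunter β-gal complementation. Cells were incubated overnight at 5000/well in medium with 1% heat-inactivated FBS. Compound was added as a 20-point 2-fold series from a top final of 100 μM (1% DMSO) for 90 min at 37 °C, followed by detection reagents and chemiluminescence read after 1 h at rt.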

[3] = target: T2, Peroxisome proliferator-activated receptor alpha (Homo sapiens) (UniProt Q07869); test: Displacement of [3H]-[…] from PPARalpha (unknown origin) expressed in baculovirus infected Sf9 insect cells upto 30 uM measured after 10 hrs by microbeta scintillation counting analysis; settings: dose microM <=30, time 10.0 hrs
T2 sequence (whole entry): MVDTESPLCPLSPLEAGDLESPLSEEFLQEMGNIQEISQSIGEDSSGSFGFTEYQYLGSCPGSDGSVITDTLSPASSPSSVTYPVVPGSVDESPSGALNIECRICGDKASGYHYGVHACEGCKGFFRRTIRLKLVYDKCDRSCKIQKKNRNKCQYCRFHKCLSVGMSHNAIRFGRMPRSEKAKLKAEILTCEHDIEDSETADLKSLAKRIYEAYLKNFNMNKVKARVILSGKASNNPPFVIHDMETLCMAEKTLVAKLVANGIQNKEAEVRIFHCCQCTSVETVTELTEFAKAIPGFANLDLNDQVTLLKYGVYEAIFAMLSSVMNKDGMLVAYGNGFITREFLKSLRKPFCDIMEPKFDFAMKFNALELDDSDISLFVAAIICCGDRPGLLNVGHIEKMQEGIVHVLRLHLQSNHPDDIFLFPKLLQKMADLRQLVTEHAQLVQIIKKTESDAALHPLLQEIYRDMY
Procedure, shortened: (§2)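 Scintillation proximity assay. Sf9 lysates with baculovirus-expressed PPARα (0.3 μg), PPARδ (0.5 μg) or PPARγ (1.25 μg), each with RXRα, were bound via biotinylated DR2 oligo (0.126 nM) to streptavidin yttrium silicate beads. Buffer was HEPES pH 7.8 with KCl, MgCl2, DTT, CHAPS, 14% glycerol and salmon sperm DNA. A 3H reference agonist ligand was used, with 11 compound concentrations, for 10 h. Nonspecific binding was defined with 10000 nM unlabeled reference. Ki was derived from IC50.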

[4] = target: T1, Free fatty acid receptor 1; test: Agonist activity at human recombinant full length GPR40 overexpressed in human HEK293 cells assessed as increase in inositol phosphate accumulation in presence of terbium cryptate-labeled anti IP1/d2-labelled IP1 measured after 120 mins by HTRF assay; assay type: functional, cell-based
Procedure, shortened: (§3)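 HEK293 hGPR40 cells (20K/well) were cultured overnight, washed, and held in IP1 stimulation buffer. IP-1 was measured by competitive HTRF immunoassay with terbium cryptate anti-IP1 mAb and d2-labelled IP1.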

[5] = target: Free fatty acid receptor 1 (Rattus norvegicus) (UniProt Q8K3T4); test: Agonist activity at Prolink-tagged rat GPR40 fused with EA-tagged beta-arrestin expressed in human U2OS cells assessed as induction of beta-arrestin recruitment measured after 90 mins by beta-galactosidase based PathHunter assay relative to control; assay type: cell-based; settings: filed as agonist; procedure, shortened: as §1
[6] = target: T3, Peroxisome proliferator-activated receptor gamma (Homo sapiens) (UniProt P37231); test: Displacement of [3H]-[…] from PPARgamma (unknown origin) expressed in baculovirus infected Sf9 insect cells upto 30 uM measured after 10 hrs by microbeta scintillation counting analysis; settings: dose microM <=30, time 10.0 hrs; procedure, shortened: as §2
T3 sequence (whole entry): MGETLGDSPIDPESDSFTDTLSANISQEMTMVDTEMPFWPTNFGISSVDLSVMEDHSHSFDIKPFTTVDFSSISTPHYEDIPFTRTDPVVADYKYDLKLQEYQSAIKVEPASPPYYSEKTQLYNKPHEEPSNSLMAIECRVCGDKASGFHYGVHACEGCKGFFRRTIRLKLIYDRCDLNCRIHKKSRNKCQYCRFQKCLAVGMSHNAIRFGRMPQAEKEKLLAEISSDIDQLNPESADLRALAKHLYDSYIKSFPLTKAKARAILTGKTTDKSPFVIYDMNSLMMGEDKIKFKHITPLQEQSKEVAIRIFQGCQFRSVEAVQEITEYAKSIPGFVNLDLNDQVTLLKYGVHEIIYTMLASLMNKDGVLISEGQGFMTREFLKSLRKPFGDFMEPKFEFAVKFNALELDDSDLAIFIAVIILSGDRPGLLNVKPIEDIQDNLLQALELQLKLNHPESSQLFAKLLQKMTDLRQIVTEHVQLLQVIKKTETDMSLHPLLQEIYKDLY

[7] = target: T4, Peroxisome proliferator-activated receptor delta (Homo sapiens) (UniProt Q03181); test: Displacement of [3H]-[…] from PPARdelta (unknown origin) expressed in baculovirus infected Sf9 insect cells upto 30 uM measured after 10 hrs by microbeta scintillation counting analysis; settings: dose microM <=30, time 10.0 hrs; procedure, shortened: as §2
T4 sequence (whole entry): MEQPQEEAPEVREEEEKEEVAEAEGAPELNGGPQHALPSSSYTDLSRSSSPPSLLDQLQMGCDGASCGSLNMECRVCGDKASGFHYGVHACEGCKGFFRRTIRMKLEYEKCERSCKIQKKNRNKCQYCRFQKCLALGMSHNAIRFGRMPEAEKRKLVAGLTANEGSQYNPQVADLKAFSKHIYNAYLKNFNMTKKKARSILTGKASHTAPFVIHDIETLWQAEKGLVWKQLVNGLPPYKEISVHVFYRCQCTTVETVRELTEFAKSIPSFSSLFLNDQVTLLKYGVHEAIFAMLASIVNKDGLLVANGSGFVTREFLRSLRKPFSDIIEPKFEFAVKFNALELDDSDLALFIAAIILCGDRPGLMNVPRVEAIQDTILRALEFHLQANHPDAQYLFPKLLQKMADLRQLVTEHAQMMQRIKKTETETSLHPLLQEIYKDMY

[8] = Protein binding in plasma (unknown origin) by equilibrium dialysis method; assay type: ADME, cell-free; settings: human, read-out: PPB
Procedure, shortened: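 Plasma protein binding measured by equilibrium dialysis.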

[9] = target: T1, Free fatty acid receptor 1; test: Agonist activity at human recombinant full length GPR40 overexpressed in human HEK293 cells assessed as increase in inositol phosphate accumulation in presence of terbium cryptate-labeled anti IP1/d2-labelled IP1 measured after 120 mins by HTRF assay relative to AMG837; assay type: functional, cell-based; settings: filed as agonist; procedure, shortened: as §3
[10] = target: T1, Free fatty acid receptor 1; test: Agonist activity at human recombinant full-length Prolink-tagged GPR40 fused with EA-tagged beta-arrestin expressed in human HEK293 cells assessed as induction of beta-arrestin recruitment measured after 90 mins by beta-galactosidase based PathHunter assay relative to control; assay type: cell-based; settings: filed as agonist; procedure, shortened: as §1
[11] = target: Free fatty acid receptor 1 (Mus musculus, UniProt Q76JU9); test: Agonist activity at Prolink-tagged mouse GPR40 fused with EA-tagged beta-arrestin expressed in human U2OS cells assessed as induction of beta-arrestin recruitment measured after 90 mins by beta-galactosidase based PathHunter assay; assay type: cell-based; procedure, shortened: as §1
[12] = target: Free fatty acid receptor 1 (Rattus norvegicus, UniProt Q8K3T4); test: Agonist activity at Prolink-tagged rat GPR40 fused with EA-tagged beta-arrestin expressed in human U2OS cells assessed as induction of beta-arrestin recruitment measured after 90 mins by beta-galactosidase based PathHunter assay; assay type: cell-based; procedure, shortened: as §1
[13] = target: T1, Free fatty acid receptor 1; test: Agonist activity at human recombinant full length GPR40 overexpressed in human HEK293 cells assessed as increase in intracellular calcium level measured over 3 mins by calcium 4 dye based FLIPR assay relative to 100 uM linoleic acid; assay type: functional, cell-based; settings: filed as agonist
Procedure, shortened: (§4)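 HEK293 cells overexpressing hGPR40 (25K/well) were cultured overnight in DMEM/F12 with 0.2% FBS and geneticin. Compound was tested at 40 μM–0.1 nM final (20-point, 1% DMSO), and FLIPR fluorescence was read over 3 min.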

[14] = target: Free fatty acid receptor 1 (Mus musculus) (UniProt Q76JU9); test: Agonist activity at Prolink-tagged mouse GPR40 fused with EA-tagged beta-arrestin expressed in human U2OS cells assessed as induction of beta-arrestin recruitment measured after 90 mins by beta-galactosidase based PathHunter assay relative to control; assay type: cell-based; settings: filed as agonist; procedure, shortened: as §1
[15] = target: T1, Free fatty acid receptor 1; test: Agonist activity at human recombinant full length GPR40 overexpressed in human HEK293 cells assessed as increase in intracellular calcium level measured over 3 mins by calcium 4 dye based FLIPR assay; assay type: functional, cell-based; procedure, shortened: as §4

Sequence of Free fatty acid receptor 1 (Rattus norvegicus) (Q8K3T4 whole entry, the tested form may be a part): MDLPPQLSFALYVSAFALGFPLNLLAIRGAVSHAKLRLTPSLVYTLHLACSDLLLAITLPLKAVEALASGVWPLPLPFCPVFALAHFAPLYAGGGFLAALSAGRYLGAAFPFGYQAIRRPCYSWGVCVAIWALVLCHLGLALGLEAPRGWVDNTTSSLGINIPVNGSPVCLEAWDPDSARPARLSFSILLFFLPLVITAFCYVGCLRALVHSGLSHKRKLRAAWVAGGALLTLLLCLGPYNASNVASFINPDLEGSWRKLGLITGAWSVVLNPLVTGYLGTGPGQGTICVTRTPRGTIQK
Sequence of Free fatty acid receptor 1 (Rattus norvegicus, UniProt Q8K3T4) (Q8K3T4 whole entry, the tested form may be a part): as above
T1 sequence (O14842 whole entry, the tested form may be a part): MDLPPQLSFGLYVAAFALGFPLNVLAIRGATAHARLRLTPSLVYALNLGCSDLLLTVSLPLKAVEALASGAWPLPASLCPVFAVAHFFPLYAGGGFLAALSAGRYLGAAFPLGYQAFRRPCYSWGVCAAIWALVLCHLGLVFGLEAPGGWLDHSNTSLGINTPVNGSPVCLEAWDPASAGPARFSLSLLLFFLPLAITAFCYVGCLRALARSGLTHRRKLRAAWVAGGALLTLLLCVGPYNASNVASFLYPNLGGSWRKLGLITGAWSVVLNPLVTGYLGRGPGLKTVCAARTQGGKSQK
Sequence of Free fatty acid receptor 1 (Mus musculus, UniProt Q76JU9) (Q76JU9 whole entry, the tested form may be a part): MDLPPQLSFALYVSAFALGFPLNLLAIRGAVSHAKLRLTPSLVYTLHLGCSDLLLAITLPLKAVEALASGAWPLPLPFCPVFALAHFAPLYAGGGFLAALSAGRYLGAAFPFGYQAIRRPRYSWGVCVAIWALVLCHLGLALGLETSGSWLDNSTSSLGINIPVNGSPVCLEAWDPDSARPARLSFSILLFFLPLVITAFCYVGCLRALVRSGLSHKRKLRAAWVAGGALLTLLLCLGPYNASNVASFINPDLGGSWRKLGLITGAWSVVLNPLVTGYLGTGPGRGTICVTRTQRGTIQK
Sequence of Free fatty acid receptor 1 (Mus musculus) (Q76JU9 whole entry, the tested form may be a part): as above

| SMILES | Ki [1] | EC50 [2] | Activity [3] | EC50 [4] | Emax [5] | Activity [6] | Activity [7] | fraction unbound [8] | Emax [9] | Emax [10] | EC50 [11] | EC50 [12] | Emax [13] | Emax [14] | EC50 [15] |
| --- | --- | --- | --- | --- | --- | --- | --- | --- | --- | --- | --- | --- | --- | --- | --- |
| CC#C[C@@H](CC(=O)O)c1ccc(OCc2ccc(CN3CCC4(CC3)CN(C)c3ccc(C(F)(F)F)cc34)cc2)cc1 | 2.7 nM | 2.9 nM | inactive | 4.7 nM | 154% | inactive | inactive | < 0.01 | 275% | 139% | 0.5 nM | 0.59 nM | 42% | 158% | 14 nM |
| CC#C[C@@H](CC(=O)O)c1ccc(OCc2ccc(CN3CCC4(C=Cc5ccccc54)CC3)c(F)c2)cc1 | 4 nM | 9.3 nM | inactive | 2.3 nM | 145% | inactive | inactive | < 0.01 | 210% | 135% | 1.2 nM | 1.3 nM | 51% | 148% | 17 nM |
| CC#C[C@@H](CC(=O)O)c1ccc(OCc2ccc(CN3CCC4(CC3)CN(C)c3c(Cl)cccc34)cc2)cc1 | 3.5 nM | 3.3 nM | inactive | 11 nM | 138% | inactive | inactive | < 0.01 | 378% | 147% | 0.59 nM | 0.89 nM | 42% | 141% | 17 nM |
| CC#C[C@@H](CC(=O)O)c1ccc(OCc2cnc(CN3CCC4(C=Cc5ccccc54)CC3)s2)cc1 | 120 nM | 170 nM | inactive | 5.2 nM | 114% | inactive | inactive | < 0.01 | 129% | 114% | 3.8 nM | 11 nM | 62% | 127% | 4.4 nM |
| CC#C[C@@H](CC(=O)O)c1ccc(OCc2ccc(CN3CCC4(C=Cc5ccccc54)CC3)c(C(F)(F)F)c2)cc1 | 1.1 nM | 1.1 nM | inactive | 1.9 nM | 135% | inactive | inactive | < 0.01 | 255% | 132% | 0.83 nM | 1.1 nM | 55% | 146% | 20 nM |
| O=C(O)CCc1ccc(OCc2ccc(CN3CCC4(C=Cc5ccccc54)CC3)cc2)cc1Cl | 200 nM | 740 nM | inactive | 86 nM | 108% | inactive | inactive | < 0.01 | 265% | 133% | 110 nM | 540 nM | 59% | 116% | 140 nM |
| CC#C[C@@H](CC(=O)O)c1ccc(OCc2sc(CN3CCC4(C=Cc5ccccc54)CC3)nc2C)cc1 | 100 nM | 520 nM | inactive | 72 nM | 73% | inactive | inactive | < 0.01 | 97% | 100% | 18 nM | 100 nM | 53% | 97% | 17 nM |
